Only some compounds are listed: those with a hit (about 1.8% of all), similar ones and a draw of the others.
STEP block – STEP phosphatase inhibitors, primary screen, biochemical, fluorescence intensity, uHTS; recombinant STEP, OMFP fluorogenic substrate; 360,000 compounds, 0.25% hits; Tyrosine-protein phosphatase non-receptor type 5 (Homo sapiens), P54829; inhibition, % at 20 µM;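 active means inhibition at 20 µM, scaled per plate between control wells, above about 37%, limit read from the data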;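 further: 0% = DMSO with enzyme and substrate and 100% = substrate only without enzyme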
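Assay system: isolated STEP enzyme / Timing: 20 min at room temperature, dark / Doses: 20 µM, 1% DMSO / Technique: fluorescence intensity, excitation 480 nm, emission 540 nm / Reagent: fluorogenic phosphatase substrate OMFP at 25 µM final / Measure: percent inhibition scaled to no-enzyme and uninhibited-enzyme controls, plate-pattern corrected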
LMPTP block – LMPTP phosphatase inhibitors, primary screen, biochemical, fluorescence intensity, uHTS. Low molecular weight phosphotyrosine protein phosphatase (Homo sapiens), P24666. recombinant LMPTP-A, OMFP fluorogenic substrate. inhibition, % at 20 µM. 360,000 compounds, 0.22% hits. AID 651560, 2012;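 active means compounds that cut the enzyme signal by at least half of the control window in the single-dose screen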;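 further: plate controls were DMSO wells with enzyme plus substrate for no effect and substrate without enzyme for full effect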
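Assay system: LMPTP-A phosphatase enzyme | Input: 0.625 nM enzyme | Also added: Fluorogenic phosphatase substrate OMFP at 400 µM final | Compound dosing: One test concentration per compound, 20 µM, with 3% DMSO overall | Schedule: 50 min enzyme reaction at room temperature, protected from light | Signal: Fluorescence intensity | Benchmarks: no-enzyme and uninhibited controls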
HKDC1 inhibitor – HKDC1 hexokinase inhibitors, primary screen, biochemical, fluorescence, uHTS; Q2TB90; recombinant HKDC1, G6PDH/diaphorase resazurin coupled fluorescence; inhibition, % at 20 µM; 340,000 compounds, 0.16% hits;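 active means inhibition above about 35% when tested at 20 µM, limit read from the data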;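 further: plate controls were DMSO wells with enzyme for no effect and DMSO wells lacking enzyme for full effect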
Target sequence (Q2TB90 whole entry, looked up): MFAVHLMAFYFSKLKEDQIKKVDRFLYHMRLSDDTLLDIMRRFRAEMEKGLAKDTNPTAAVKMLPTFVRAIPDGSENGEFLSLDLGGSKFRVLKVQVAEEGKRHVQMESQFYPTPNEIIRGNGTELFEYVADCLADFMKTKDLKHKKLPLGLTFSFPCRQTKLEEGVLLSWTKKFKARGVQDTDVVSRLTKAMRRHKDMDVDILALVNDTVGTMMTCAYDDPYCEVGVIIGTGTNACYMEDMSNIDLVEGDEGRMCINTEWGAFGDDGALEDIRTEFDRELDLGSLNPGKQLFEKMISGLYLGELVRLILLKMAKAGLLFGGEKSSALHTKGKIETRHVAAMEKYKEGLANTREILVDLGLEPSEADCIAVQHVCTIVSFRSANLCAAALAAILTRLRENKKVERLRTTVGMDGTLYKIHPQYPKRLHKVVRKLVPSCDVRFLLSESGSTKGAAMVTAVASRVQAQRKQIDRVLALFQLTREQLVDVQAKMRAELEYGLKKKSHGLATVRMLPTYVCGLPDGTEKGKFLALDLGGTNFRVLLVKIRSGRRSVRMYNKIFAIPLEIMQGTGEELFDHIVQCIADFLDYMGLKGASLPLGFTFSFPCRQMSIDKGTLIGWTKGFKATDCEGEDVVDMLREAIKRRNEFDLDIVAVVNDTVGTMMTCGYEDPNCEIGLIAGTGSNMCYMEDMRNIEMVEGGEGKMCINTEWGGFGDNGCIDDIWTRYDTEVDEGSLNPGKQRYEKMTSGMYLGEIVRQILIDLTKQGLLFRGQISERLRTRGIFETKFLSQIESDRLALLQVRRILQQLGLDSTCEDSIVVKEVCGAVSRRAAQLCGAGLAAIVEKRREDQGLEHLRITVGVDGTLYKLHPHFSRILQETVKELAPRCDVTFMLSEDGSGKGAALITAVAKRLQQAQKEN
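Assay system: recombinant HKDC1 hexokinase; detection: coupled resazurin fluorescence, excitation 525 nm, emission 613 nm; benchmarks: DMSO-plus-enzyme-mix negative control, buffer-substituted positive control; compound dosing: single 20 µM dose; schedule: 90 min at room temperature in dark; also added: glucose plus 1 mM ATP as hexokinase substrates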
Scp1 inh – Scp-1 phosphatase inhibitors, primary screen, biochemical, colorimetric, uHTS; Carboxy-terminal domain RNA polymerase II polypeptide A small phosphatase 1 (Homo …; inhibition, % at 20 µM; Recombinant Scp1, phosphopeptide, malachite green phosphate absorbance; AID 493091, 2011; 340,000 compounds, 0.88% hits;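 active means inhibition above about 50% at 20 µM, limit read from the data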;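 further: plate controls were DMSO wells with enzyme for no effect and wells lacking enzyme for full effect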
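Times: enzyme reaction 45 min at room temperature, colour 5 min, stabilisation 30 min. Material: SCP-1 catalytic fragment, aa 76-261. Medium: Acidic Tris acetate buffer with magnesium and detergent. Signal: colorimetric free-phosphate detection, absorbance 630 nm. Read-out basis: % inhibition of SCP-1 phosphate liberation. Reagent: Phosphorylated 17-residue peptide substrate.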
DNMT1 inh – human DNMT1 methyltransferase inhibitors, primary screen, biochemical, molecular beacon, fluorescence, HinP1I cleavage, uHTS. inhibition (reported as % activation of signal), % at 10 µM. AID 588458, 2011. 360,000 compounds, 0.83% hits; in the data active means inhibition above about 50%
SUMO1-SIM PPI – modulators of SUMO1 protein-protein interactions, primary screen, biochemical, uHTS; SUMO1 binding to a labelled peptide, TR-FRET, 1 h; inhibition, % at 20 µM; Small ubiquitin-related modifier 1 (Homo sapiens), P63165; 360,000 compounds, 0.33% hits; AID 602429, 2012; in the data active means inhibition above about 37%
Scp1 confirm – Scp-1 phosphatase inhibitors, retest, confirmation, biochemical, colorimetric, single concentration; 2,500 compounds, 61% hits; recombinant SCP-1 catalytic domain, phosphate release, malachite green absorbance; shares compounds with Scp1 inh; inhibition, % at 20 µM;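 further: plate controls were DMSO with enzyme for no effect and buffer wells lacking enzyme for full effect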
MG interference – colorimetric readout interference by compounds, confirmation, artefact control for Scp-1 inhibitor project, biochemical, single concentration; shares compounds with Scp1 inh; Colorimetric interference counterscreen, malachite green absorbance 630 nm; apparent inhibition (interference), % at 20 µM; 2,500 tested, under 10 active; AID 540313, 2011;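 further: compounds added after enzyme reaction finished so only phosphate colour detection is probed; plate controls were DMSO wells with completed Scp-1 reaction for no effect and substrate wells lacking enzyme for full effect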
Scp1 DSF – Scp-1 binding by thermal shift, confirmation, orthogonal assay for Scp-1 inhibitor project, biophysical, differential scanning fluorimetry. 1,500 compounds, 25% hits. Recombinant SCP1, Sypro Orange thermal shift Tm. thermal shift relative to vanadate control, % at 40 µM. shares compounds with Scp1 inh;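 active means substances whose mean melting-temperature shift, as a percentage of the reference inhibitor's shift, reaches about 5.3%, limit read from the data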;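 further: 0% = Tm of DMSO wells and 100% = Tm with sodium orthovanadate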
Active calls of the source: *; nt = no result shown.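 How the source made its calls, unless noted: active means inhibition of at least 30% at 20 µM; inactive means the rest.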

SMILES	STEP block	LMPTP block	HKDC1 inhibitor	Scp1 inh	DNMT1 inh	SUMO1-SIM PPI	Scp1 confirm	MG interference	others
O=C(NNC(=O)c1ccccc1F)c1ccc(Cl)c(S(=O)(=O)N2CCOCC2)c1	-2	0	-3	57*	3	7	-12	-13
CCOC(=O)C1CCCN(C(=O)c2ccc(CS(=O)(=O)c3ccc(C)cc3)o2)C1 (stereo not drawn)	1	0	2	57*	46	5	55*	-11	Scp1 DSF=5
O=C(CNC(=O)c1ccc(Cl)cc1)N/N=C/C=C/c1ccccc1	3	5	2	84*	8	-2	8	-11
O=C(CCCN1C(=O)/C(=C\c2cccs2)SC1=S)Nc1ccc(O)cc1C(=O)O	18	0	11	9	0	3	nt	nt
O=C(N/N=C/c1ccco1)C1CC1	-1	0	-4	3	-1	-2	nt	nt
CCCCCC(=O)N1CC2(CC(c3cccc(NC(=O)[C@@H]4CCC(=O)N4)c3)=NO2)C[C@@H]1C(N)=O (stereo partly drawn)	-2	-1	-5	0	6	0	nt	nt
COc1ccc(C(CC(=O)N2CCCC2)c2c(OC)cc(OC)c3c(-c4ccccc4)cc(=O)oc23)cc1 (stereo not drawn)	7	15	11	67*	94*	3	59*	-9	Scp1 DSF=-21
CCOc1ccc(-c2nn(-c3ccccc3)cc2/C=C2\SC(=S)N(Cc3ccco3)C2=O)cc1	5	0	1	1	14	1	nt	nt
Cc1coc2cc3oc(=O)c(CCC(=O)NCC(=O)O)c(C)c3cc12	0	5	3	3	0	3	nt	nt
Cc1ccc(S(=O)(=O)Cc2ccc(C(=O)N3CCCCCC3)o2)cc1	5	-1	-8	18	7	6	nt	nt
CS(=O)(=O)C1=NSC2=NC(=O)/C(=C\c3cccn3-c3ccc(Cl)cc3)C(=N)N21	95*	20	23	83*	2	4	79*	-20	Scp1 DSF=-36
O=C(O)c1cccc2c1C(=O)c1cc([N+](=O)[O-])cc([N+](=O)[O-])c1-2	-2	1	nt	nt	11	0	nt	nt
CC(C)NC(=O)CSc1nnc2sc3ccccc3n12	0	0	-12	7	7	2	nt	nt
CN(C)c1ncnc2c1ncn2[C@H]1CN(CCN2CCOCC2)C[C@@H](CO)O1	2	0	nt	nt	7	-4	nt	nt
CC1(NC(=O)Cc2c(Cl)cccc2Cl)CCS(=O)(=O)C1 (stereo not drawn)	2	-1	0	-3	0	6	nt	nt
COc1cc2cnc(-c3ccccc3)c(-c3cccc(C(F)(F)F)c3)c2cc1OC	0	4	17	53*	-14	6	-10	-9
CCCCNC(=O)CCn1c(=O)c2ccccc2n(Cc2ccc(F)cc2)c1=O	3	-3	5	1	2	1	nt	nt
CCC(C)(C)n1nnnc1C(c1ccc(C)cc1)N(Cc1ccco1)Cc1cccs1 (stereo not drawn)	5	3	1	107*	0	-1	-10	-11
Cc1nc2ccc(C(=O)O)cc2c2c1CC(C)S2 (stereo not drawn)	7	0	1	79*	54*	16	61*	-10	Scp1 DSF=4
C=CCSc1nnc(NC(=O)CSc2nc(CCC)cc(=O)[nH]2)s1	-2	-1	3	53*	-1	0	7	-5
Cn1c(CCNC(=O)c2ccccc2F)nnc1SCC(=O)Nc1nncs1	-1	-1	-2	-5	3	2	nt	nt
CSc1ccc(-c2cc3c(c4c2ccn4C)C2CCC3O2)cc1 (stereo not drawn)	2	3	nt	nt	-2	0	nt	nt
NS(=O)(=O)c1ccc(NC(=S)Nc2ccc(F)c(F)c2)cc1	-3	-1	8	60*	2	-4	-2	-11
COc1cc(/C=C/C(=O)O)cc(S(=O)(=O)NNC(=O)c2cc(C)oc2C)c1OC	-1	-1	-2	53*	18	4	49*	3	Scp1 DSF=-3
Cc1nn(CC(=O)NCc2ccc(Cl)cc2)c(C)c1[N+](=O)[O-]	-3	-2	-8	-11	-3	-1	nt	nt
SMILES	STEP block	LMPTP block	HKDC1 inhibitor	Scp1 inh	DNMT1 inh	SUMO1-SIM PPI	Scp1 confirm	MG interference	others
C[C@H](CO)N1C[C@H](C)[C@@H](CN(C)C(=O)Nc2ccc3c(c2)OCO3)Oc2ccc(NS(=O)(=O)c3cn(C)cn3)cc2C1=O	0	0	0	69*	5	4	-8	-20
Cc1ccc(NC(=O)CCCC(=O)O)c(-c2nc3ccccc3[nH]c2=O)c1	2	-1	-5	6	3	-2	nt	nt
COc1cc2nc3n(c(=O)c2cc1OC)-c1ncccc1C(=O)NC3Cc1ccccc1 (stereo not drawn)	2	0	nt	nt	8	1	nt	nt
C/C=C\C=C\C(=O)N1CC2(CC(c3cccc(NC(=O)CC)c3)=NO2)C[C@H]1C(N)=O (stereo partly drawn)	0	-2	5	70*	-5	26	66*	-11	Scp1 DSF=-6
CCN(CC)S(=O)(=O)c1ccc(N2CCOCC2)c(NC(=O)COc2ccccc2C)c1	1	0	0	-10	-7	3	nt	nt
CCc1ccc(N2CC(C(=O)OCC(=O)NC3CC3)CC2=O)cc1 (stereo not drawn)	-1	-2	-6	-7	8	1	nt	nt
O=C(NC1CCCCCC1)C(Cc1ccccc1)n1cccc1 (stereo not drawn)	4	0	-6	-7	2	-3	nt	nt
O=C(O)c1cccc2c1/C(=N/Nc1ccc([N+](=O)[O-])cc1[N+](=O)[O-])c1ccccc1-2	17	13	4	86*	-3	-4	57*	-15	Scp1 DSF=12*
COC1=CC(=O)c2ccccc2C1=O	0	0	3	7	3	-25	nt	nt
